From ChEMBL document CHEMBL3526041, “Absorption, metabolism and excretion of [(14)C]mirabegron (YM178), a potent and selective β(3)-adrenoceptor agonist, after oral administration to healthy male volunteers” (Drug Metab Dispos, 2012)

Columns and labels:
Assay type in all cases: ADME, organism-based
Set-up in all cases: dosed compound name [14C]Mirabegron
Conditions in all cases: in vivo
[1] = system: Plasma; test: Drug recovery in healthy human plasma treated with [14C]mirabegron at 160 mg, po as single dose measured at 2 hrs
Method in brief: (§1)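 Plasma taken at 2, 4, 8 and 12 h from the four subjects was pooled at each time point, with dichlorvos added. Pools underwent solid-phase extraction, then HPLC with fractions counted by low-level liquid scintillation. Each peak is expressed as % of the radioactivity injected onto HPLC.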

[2] = system: Plasma; test: Drug recovery in healthy human plasma treated with [14C]mirabegron at 160 mg, po as single dose measured at 12 hrs; method in brief: as §1
[3] = Drug recovery in healthy human urine treated with [14C]mirabegron at 160 mg, po as single dose measured up to 48 hrs
Method in brief: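 Urine was collected at 0–6, 6–12, 12–24 and 24–48 h after a single oral 160 mg [14C]mirabegron dose in four men, with dichlorvos added. Samples underwent solid-phase extraction and radio-HPLC (C18, 40°C), with eluate fractions counted by scintillation. Each peak, as a percentage of eluted radioactivity, was converted to % of dose without recovery correction; mean ± S.D.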

[4] = system: Plasma; test: Drug recovery in healthy human plasma treated with [14C]mirabegron at 160 mg, po as single dose measured at 8 hrs; method in brief: as §1
[5] = system: Plasma; test: Drug recovery in healthy human plasma treated with [14C]mirabegron at 160 mg, po as single dose measured at 4 hrs; method in brief: as §1

SMILES: CC(=O)Nc1ccc(CCNC[C@H](O)c2ccccc2)cc1.Cl
- Compound recovery [1]: 3.7%
- Compound recovery [2]: 13%
- Compound recovery [3]: 2.9%
- Compound recovery [4]: 9.4%
- Compound recovery [5]: 4.9%

SMILES: Nc1nc(CC(=O)Nc2ccc(CCN(C[C@H](O)c3ccccc3)O[C@@H]3O[C@H](C(=O)O)[C@@H](O)[C@H](O)[C@H]3O)cc2)cs1
- Compound recovery [1]: 6.9%
- Compound recovery [2]: Below limit of detection
- Compound recovery [3]: 0.6%
- Compound recovery [4]: 3.5%
- Compound recovery [5]: 5.9%

SMILES: Cl.Nc1ccc(CCNC[C@H](O)c2ccccc2)cc1
- Compound recovery [1]: 3.3%
- Compound recovery [2]: 7.6%
- Compound recovery [3]: 1.7%
- Compound recovery [4]: 6.2%
- Compound recovery [5]: 4.3%

SMILES: Nc1ccc(CCNCC(O)c2ccccc2)cc1O[C@@H]1O[C@H](C(=O)O)[C@@H](O)[C@H](O)[C@H]1O (stereo not given in full)
- Compound recovery [1]: Below limit of detection
- Compound recovery [2]: Below limit of detection
- Compound recovery [3]: 2%
- Compound recovery [4]: Below limit of detection
- Compound recovery [5]: Below limit of detection
